What was measured:
Format in all cases: functional
IGROV-1 = experiment: Antiproliferative activity against human IGROV1 cells assessed as cell growth at 10 uM; details: read-out: Activity
In short: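 NCI 60 cell line panel, single-dose screen (10^-5 M) run by the developmental therapeutics program protocol. Results are given as growth percent of treated cells relative to untreated control cells for each line.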

T47D = experiment: Growth inhibition of human T47D cells
In short: (§1)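 Assayed in the NCI 60 human cancer cell line panel under the Developmental Therapeutics Program protocol. For each line, dose–response curves were plotted against log10 drug concentration. In the one-dose screen at 10^-5 M, growth was given as percent of untreated control cells, and mean graph midpoint values were averaged.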

HCT-116 = experiment: Growth inhibition of human HCT116 cells
In short: (§2)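 NCI 60 cancer cell line screen run per the Developmental Therapeutics Program protocol. Dose–response curves were plotted against log10 drug concentration for each cell line within its subpanel, and mean graph midpoint values were calculated.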

NCI-H460 = experiment: Growth inhibition of human NCI-H460 cells; in short: as §2
OVCAR-4 = experiment: Growth inhibition of human OVCAR4 cells; in short: as §2
NCI-H522 = experiment: Growth inhibition of human NCI-H522 cells; in short: as §2
NCI-H23 = experiment: Growth inhibition of human NCI-H23 cells; in short: as §2
HCC 2998 = experiment: Growth inhibition of human HCC2998 cells; in short: as §2
[1] = Growth inhibition of human […] cells; in short: as §1
UO-31 = experiment: Growth inhibition of human UO31 cells; in short: as §1
OVCAR-5 = experiment: Growth inhibition of human OVCAR5 cells; in short: as §2
HCT-15 = experiment: Growth inhibition of human HCT15 cells; in short: as §2
HT-29 = experiment: Growth inhibition of human HT-29 cells; in short: as §2
NCI-H226 = experiment: Growth inhibition of human NCI-H226 cells; in short: as §2
SK-OV-3 = experiment: Growth inhibition of human SKOV3 cells; in short: as §1
PC-3 = experiment: Growth inhibition of human PC3 cells; in short: as §1
DU-145 = experiment: Growth inhibition of human DU145 cells; in short: as §2
SW-620 = experiment: Growth inhibition of human SW620 cells; in short: as §1
EKVX = experiment: Growth inhibition of human EKVX cells; in short: as §2
LOX IMVI = experiment: Growth inhibition of human LOXIMVI cells; in short: as §2
Malme-3M = experiment: Growth inhibition of human MALME-3M cells; in short: as §2
UACC-62 = experiment: Growth inhibition of human UACC62 cells; in short: as §1
UACC-257 = experiment: Growth inhibition of human UACC257 cells; in short: as §1
SK-MEL-5 = experiment: Growth inhibition of human SK-MEL-5 cells; in short: as §1
M14 = experiment: Growth inhibition of human M14 cells; in short: as §2
HOP-62 = experiment: Growth inhibition of human HOP62 cells; in short: as §2
SF-295 = experiment: Growth inhibition of human SF295 cells; in short: as §1
HL-60(TB) = experiment: Growth inhibition of human HL-60(TB) cells
In short: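 NCI 60-cell-line panel run under the Developmental Therapeutics Program protocol. Dose-response curves are plotted against log10 drug concentration for each cell line within its subpanel, and GI50 is read from these curves.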

SF-539 = experiment: Growth inhibition of human SF539 cells; in short: as §1
A549 = experiment: Growth inhibition of human A549 cells; in short: as §2
HOP-92 = experiment: Growth inhibition of human HOP92 cells; in short: as §2
RXF 393 = experiment: Growth inhibition of human RXF393 cells; in short: as §1
SK-MEL-2 = experiment: Growth inhibition of human SK-MEL-2 cells; in short: as §1
MDA-MB-231 = experiment: Growth inhibition of human MDA-MB-231 cells; in short: as §2
CCRF-CEM = experiment: Growth inhibition of human CCRF-CEM cells; in short: as §2
U-251 = experiment: Growth inhibition of human U251 cells; in short: as §1
[2] = read-out: LC50 (the source's name)

## CC1(C)Nc2ccc3c(c2N1)C(=O)c1ccccc1C3=O
IGROV-1
  growth at 10 µM: -2.8%

## O=C1c2ccccc2C(=O)c2c1ccc1nsnc21
T47D
  GI50: 1.39 µM
  LC50: 8.27 µM
  TGI: 3.39 µM
HCT-116
  GI50: 1.93 µM
  TGI: 5.4 µM
HCT-116; [2]
  CC50: > 100 µM
NCI-H460
  GI50: 3.27 µM
  TGI: 14.3 µM
NCI-H460; [2]
  CC50: 47.3 µM
OVCAR-4
  GI50: 0.65 µM
  TGI: 2.17 µM
OVCAR-4; [2]
  CC50: 5.57 µM
NCI-H522
  GI50: 1.66 µM
  TGI: 3.93 µM
NCI-H522; [2]
  CC50: 9.31 µM
NCI-H23
  GI50: 1.44 µM
  TGI: 6.04 µM
NCI-H23; [2]
  CC50: > 100 µM
HCC 2998
  GI50: 16.4 µM
  TGI: 33.1 µM
HCC 2998; [2]
  CC50: 66.6 µM
[1]
  GI50: 1.18 µM
  TGI: 3.46 µM
[1]; [2]
  CC50: > 100 µM
UO-31
  GI50: 1.62 µM
  TGI: 3.12 µM
UO-31; [2]
  CC50: 6.01 µM
OVCAR-5
  GI50: 1.91 µM
  TGI: 4.11 µM
OVCAR-5; [2]
  CC50: 8.84 µM
HCT-15
  GI50: 1.71 µM
  TGI: 3.72 µM
HCT-15; [2]
  CC50: 8.12 µM
HT-29
  GI50: 13.4 µM
  TGI: 50.4 µM
HT-29; [2]
  CC50: > 100 µM
NCI-H226
  GI50: 4.48 µM
  TGI: 21.6 µM
NCI-H226; [2]
  CC50: 63.7 µM
SK-OV-3
  GI50: 7.71 µM
  TGI: 22.5 µM
SK-OV-3; [2]
  CC50: 53.4 µM
PC-3
  GI50: 3.23 µM
  TGI: > 100 µM
PC-3; [2]
  CC50: > 100 µM
DU-145
  GI50: 1.67 µM
  TGI: 3.24 µM
DU-145; [2]
  CC50: 6.27 µM
SW-620
  GI50: 1.79 µM
  TGI: 3.5 µM
SW-620; [2]
  CC50: 6.84 µM
EKVX
  GI50: 1.55 µM
  TGI: 3.45 µM
EKVX; [2]
  CC50: 7.66 µM
LOX IMVI
  GI50: 0.82 µM
  TGI: 2.13 µM
LOX IMVI; [2]
  CC50: 4.86 µM
Malme-3M
  GI50: 1.66 µM
  TGI: 3.15 µM
Malme-3M; [2]
  CC50: 5.96 µM
IGROV-1
  growth at 10 µM: -88.3%
UACC-62
  GI50: 1.45 µM
  TGI: 2.9 µM
UACC-62; [2]
  CC50: 5.79 µM
UACC-257
  GI50: 1.74 µM
  TGI: 3.51 µM
UACC-257; [2]
  CC50: 7.09 µM
SK-MEL-5
  GI50: 1.58 µM
  TGI: 2.92 µM
SK-MEL-5; [2]
  CC50: 5.41 µM
M14
  GI50: 2.15 µM
  TGI: 4.85 µM
M14; [2]
  CC50: > 100 µM
HOP-62
  GI50: 1.28 µM
  TGI: 3.31 µM
HOP-62; [2]
  CC50: 8.53 µM
SF-295
  GI50: 1.9 µM
  TGI: 4.04 µM
SF-295; [2]
  CC50: 8.56 µM
HL-60(TB)
  GI50: 0.16 µM
  TGI: 0.4 µM
HL-60(TB); [2]
  CC50: 0.99 µM
SF-539
  GI50: 1.46 µM
  TGI: 2.94 µM
SF-539; [2]
  CC50: 5.91 µM
A549
  GI50: 14.7 µM
  TGI: 36.6 µM
A549; [2]
  CC50: 91 µM
HOP-92
  GI50: 2.52 µM
  TGI: 6.64 µM
HOP-92; [2]
  CC50: > 100 µM
RXF 393
  GI50: 1.75 µM
  TGI: 4.4 µM
RXF 393; [2]
  CC50: 14.6 µM
SK-MEL-2
  GI50: 1.68 µM
  TGI: 4.22 µM
SK-MEL-2; [2]
  CC50: 22.5 µM
MDA-MB-231
  GI50: 1.75 µM
  LC50 (concentration killing 50% of cells): > 100 µM
  TGI: 5.9 µM
CCRF-CEM
  GI50: 1.08 µM
  TGI: 4.1 µM
CCRF-CEM; [2]
  CC50: > 100 µM
U-251
  GI50: 1.61 µM
  TGI: 2.96 µM
U-251; [2]
  CC50: 5.44 µM

## N#Cc1ccc(-c2nc3ccc4c(c3[nH]2)C(=O)c2ccccc2C4=O)cc1
IGROV-1
  growth at 10 µM: 66.3%

Reference: ChEMBL document CHEMBL1152649, “Synthesis, cytotoxicity and human telomerase inhibition activities of a series of 1,2-heteroannelated anthraquinones and anthra[1,2-d]imidazole-6,11-dione homologues” (2009)
